For one compound, Activity and GI50 results are on record in ChEMBL document CHEMBL3734720, “Synthesis of thiophene-thiosemicarbazone derivatives and evaluation of their in vitro and in vivo antitumor activities” (Eur J Med Chem, 2015).

One data set deals with 786-0. The experiment in a line: Cell cycle arrest in human 786-0 cells assessed as reduction in G1 phase at 25 uM after 24 hrs by propidium iodide based flow cytometric analysis (reference value: 46.7 +/- 0.8%). The data set is classed as functional. On the set-up: scale not given: the % may be the effect or the level left. For orientation: Flow cytometry measures light scatter and fluorescence of single cells or particles in a stream.

The subject of data set [1] is Mus musculus. Nature of the data set: Acute toxicity in Balb/C mouse assessed as adhesion of organs at 600 mg/kg, po. The conditions noted are these: in vivo. Type of data set: organism-based. In short, it runs like this: (§1)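 Fixed dose procedure following OECD guideline; Balb/C mice (20-35 g) fasted 16 h, groups of 5 given single oral doses stepwise at 600, 400 and 200 mgKg-1; survival and clinical signs of pain, suffering and impending death recorded per OECD guidance.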

For data set [2], the system named is Mus musculus. Nature of the data set: Acute toxicity in Balb/C mouse assessed as pain, suffering and impending death at 200 to 400 mg/kg, po. The conditions noted are these: in vivo. The data set is classed as organism-based. In short, it runs like this:
as §1

Data set [3] is described as follows: Antitumor activity against mouse EAT implanted in Balb/C mouse assessed as change in paw volume at 100 mg/kg, po administered on day 3 post tumor inoculation measured on day 3 by plethysmometer analysis (reference value: 40.2 +/- 7.0%). Type of data set: functional.
Data set [4] can be described thus: Antitumor activity against mouse EAT implanted in Balb/C mouse assessed as change in paw volume at 30 mg/kg, po administered on day 3 post tumor inoculation measured on day 6 by plethysmometer analysis (reference value: 86.1 +/- 5.7%). Type of data set: functional.
Data set [5] can be described thus: Antitumor activity against mouse EAT implanted in Balb/C mouse assessed as change in paw volume at 100 mg/kg, po administered on day 3 post tumor inoculation measured on day 6 by plethysmometer analysis (reference value: 86.1 +/- 5.7%). Type of data set: functional.
A short description of data set [6]: Antitumor activity against mouse EAT implanted in Balb/C mouse assessed as change in paw volume at 300 mg/kg, po administered on day 3 post tumor inoculation measured on day 12 by plethysmometer analysis (reference value: 125.5 +/- 7.5%). Type of data set: functional.
In the next data set the test system is U-251. Nature of the data set: Antiproliferative activity against human U251 cells assessed as growth inhibition after 48 hrs by SRB assay. The data set is classed as functional. The conditions noted are these: U-251, 48 h. The method in brief: (§2)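 Cells exposed 48 h at 37 °C, 5% CO2 to 0.25, 2.5, 25 and 250 µg/mL in DMSO/RPMI (final DMSO 0.1%); doxorubicin standard at 0.025–25 µg/mL. Plates fixed with 50% TCA before (T0) and after treatment; protein content read by sulforhodamine B at 540 nm. GI50 (µM) from nonlinear regression of concentration–response curves; triplicate.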
In general terms: The SRB assay estimates cell density from bound dye.

Data set [7] can be described thus: Antiproliferative activity against human UACC62 cells assessed as growth inhibition after 48 hrs by SRB assay. Type of data set: functional. The conditions noted are these: UACC-62, 48 h. In short, it runs like this:
as §2

The subject of another data set is HT-29. The experiment in a line: Antiproliferative activity against human HT-29 cells assessed as growth inhibition after 48 hrs by SRB assay. The data set is classed as functional. The conditions noted are these: HT-29, 48 h. In short, it runs like this:
as §2

As a reminder, the GI50 is the concentration at which growth is held to half of that of the control.

Consider `S=C(N/N=C/c1cccs1)Nc1ccc(Br)cc1`, for which the Activity in the data set with 786-0 was 44.9%; in the data set with Mus musculus [1], “Toxic”; in the data set with Mus musculus [2], “Non-toxic”; in data set [3] it was 33.4%; in data set [4], 60.6%; in data set [5], 78.1%. Besides, in [6], the Activity is recorded as 64%. Moreover, the GI50 was 4.2 µM in the data set with U-251, 71.1 µM in data set [7] and 17.7 µM in the data set with HT-29.
